Laboratory results from the EternaBench riboswitch data.

Test system: MS2 coat protein
Assay: apparent Kd, MS2 coat protein; higher = weaker binding; RNA-MaP array; FMN 200 µM where present
Summary of the method: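 Green signal was scaled to red-channel RNA signal and control-cluster median Fmax, and the apparent Kd was taken as the median of filtered per-cluster binding-curve fits. The binding series used SNAP-549-labelled MS2 coat protein from 0.7 or 1.5 nM, doubling to 3 µM, on designs transcribed by stalled E. coli RNA polymerase on Illumina sequencing-chip clusters. Each series ran without and then with constant ligand in 100 mM Tris-HCl pH 7.5, 80 mM KCl, 4 mM MgCl2, BSA, DTT, yeast tRNA and Tween-20.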

[1] = designed as: OFF switch for flavin mononucleotide, no ligand
[2] = ligand present: flavin mononucleotide, designed as: OFF switch for flavin mononucleotide
[3] = designed as: ON switch for flavin mononucleotide, no ligand
[4] = ligand present: flavin mononucleotide, designed as: ON switch for flavin mononucleotide

## CUUUUGUGAGGAUAUCAGUAGUAAAAAAAUAAAAUUACUACUGAGAAGGCACAUGAGGAUCACCCAUGUGCCUC
[1]
  apparent Kd: 13.9 nM
[2]
  apparent Kd: 12.9 nM

## CUUUUGUGAGGAUAUCAGUAGUAAAUUAAUAAAAUUACUACUGAGAAGGCACAUGAGGAUCACCCAUGUUCCUC
[1]
  apparent Kd: 42.6 nM
[2]
  apparent Kd: 285 nM

## CUUUUGUGAGGAUAUUAGUAGUAAAAAAAUAAAAUUACUACUGAGAAGGCACAUGAGGAUCACCCAUGUUUCUC
[1]
  apparent Kd: 28.2 nM
[2]
  apparent Kd: 115 nM

## CUUUUGUGAGGAUAUUAGUAGUAAAUAAAUAAAAUUACUACUGAGAAGGCACAUGAGGAUCACCCAUGUUCUUC
[1]
  apparent Kd: 19.4 nM
[2]
  apparent Kd: 93.8 nM

## CUUUUGUGAGGAUAUUAGUAGUAAAUAUAUAAAAUUACUACUGAGAAGGCACAUGAGGAUCACCCAUGUUCCUC
[1]
  apparent Kd: 31.5 nM
[2]
  apparent Kd: 194 nM

## CUUUUGUGAGGAUAUUAGUUGUAAAUAAAUAAAAUUACUACUGAGAAGGCACAUGAGGAUCACCCAUGUUCCUC
[1]
  apparent Kd: 33.3 nM
[2]
  apparent Kd: 161 nM

## GAAAAACAUGAGGAUCACCCAUGUAAGGAUAUGCUGAAAAACACGGAAAAAACGUGCAGCAGAAGGUACAAAAG
[1]
  apparent Kd: 63.2 nM
[2]
  apparent Kd: 83.3 nM

## GAAAAACAUGAGGAUCACCCAUGUGAGAAUAUGGGAGGAUAUUCAAAGACGAAAGUCAAAGAAGAAGGCCUAAAAG
[3]
  apparent Kd: 153 nM
[4]
  apparent Kd: 37.4 nM

## GAACAUGUCCGAGGAUAUCUGAGAUCAUUUUCAAGAGAAGGCGGACAUGAGGAUCACCCAUGUCUCUCCUCAUCAACUCCAAAU
[1]
  apparent Kd: 6.95 nM
[2]
  apparent Kd: 38.5 nM

## GAACAUGUCCGAGGAUAUCUGGAAACAUUUCCAAGAGAAGGCGGACAUGAGGAUCACCCAUGUCUCUCCUCAUCAAAUCCAAGU
[1]
  apparent Kd: 10.1 nM
[2]
  apparent Kd: 91.9 nM

## GAAGCACGCACAGGAUAUCCGGCGGCGCUCGUCGGAGAAGGGUGACAUGAGGAUCACCCAUGUACGUGCAACUCAGUUUGAGAG
[3]
  apparent Kd: 21.5 nM
[4]
  apparent Kd: 13.9 nM

## GAAGGGCCUCGAGGAUAUCGCUGCGGUCGUUUGACAUGAGGAUCACCCAUGUGAGAAGGCGAGGCUACUAACCAUGCCCGUUAU
[1]
  apparent Kd: 31.3 nM
[2]
  apparent Kd: 148 nM

## GAAUAGGCAGGAUAUACAUGAGGAUCACCCAUGUGCUUGCGAUAGGCACGUGAACAACGUAGAAGGGCCUUAAC
[1]
  apparent Kd: 33.2 nM
[2]
  apparent Kd: 149 nM

## GAAUAUUAGCAAGGAUAUCGGCUUACUAUAACUUUAUGCCCUGGGACAUGAGGAUCACCCAUGUACGAGAAGGUGCUUACUACA
[1]
  apparent Kd: 18.9 nM
[2]
  apparent Kd: 29.4 nM

## GAAUGUCGGGUAGGAUAUGACGUGCCACGGAGGUCAGAAGGGCCGCGACAUGAGGAUCACCCAUGUACUGUAUUCCUUUUUCAA
[1]
  apparent Kd: 24.3 nM
[2]
  apparent Kd: 67.4 nM

## GAAUUCGCAUGAGGAUAUGCACUCAUUUCAUGUGCAGAAGGUAUUUCAUUAGACAUGAGGAUCACCCAUGUAUUGGUCAAUAAC
[3]
  apparent Kd: 19.1 nM
[4]
  apparent Kd: 16.1 nM

## GACACUAUGUUUGUCAGAUAGAGAGAGGAUAUGGCUCAUGUGACAUGAGGAUCACCCAUGUAUAAUCAGAAGGCUCGAGUACGA
[3]
  apparent Kd: 45.9 nM
[4]
  apparent Kd: 16.3 nM

## GACAUUGGCAAGAAGGCAAACAUGAGGAUCACCCAUGUUCUGUAUGUAUUUUGAGGAUAUUGCCAAUGUAUGUGGAUCACCCAA
[1]
  apparent Kd: 8.91 nM
[2]
  apparent Kd: 10.1 nM

## GACUGAAUACAGAAGGUGUUUGACAUGAGGAUCACCCAUGUGUUAUUCAGAUUCAUAGAAUAUAACAAGGAUAUGUAUAUAUCA
[3]
  apparent Kd: 228 nM
[4]
  apparent Kd: 61.6 nM

## GACUGCCGAGGAUAUACAUGAGGAUCACCCAUGUGCUUCAGUAUCGAAAGAUGCAUGGGUAGAAGGCGGUAGUC
[1]
  apparent Kd: 391 nM
[2]
  apparent Kd: 284 nM

## GACUGCUGAGGAUAUACAUGAGGAUCACCCAUGUGCUUCAGCUACGAAAGUAGCAUUGGUAGAAGGUAGUAGUC
[1]
  apparent Kd: 12.4 nM
[2]
  apparent Kd: 22.4 nM

## GACUGCUGAGGAUAUACAUGAGGAUCACCCAUGUGCUUCAGCUAGGAGACUAGCAUUGGUAGAAGGUAGUAGUC
[1]
  apparent Kd: 11.1 nM
[2]
  apparent Kd: 16.1 nM

## GACUUGCGCACAGGAUAUCCACGGAGCGGACGUGGAGAAGGGUGACAUGAGGAUCACCCAUGUACGUAAGUCUGGAUCACAUCC
[3]
  apparent Kd: 41.8 nM
[4]
  apparent Kd: 19.5 nM

## GACUUGUUAGGAUAUCUUACUUUUGCAUCAUAGUAACCAUUGGAGAAGGGACAUGAGGAUCACCCAUGUUUGGA
[1]
  apparent Kd: 32.9 nM
[2]
  apparent Kd: 28.9 nM

## GAGAAGUCAGGAUAUGCUGCUCGUCACUUGCGUGAUGAGUAGCAGAAGGGACAUGAGGAUCACCCAUGUAAAGC
[1]
  apparent Kd: 47.3 nM
[2]
  apparent Kd: 53.6 nM

## GAGAGGUCAGGAUAUGCAUGGCGGGACUUGCGUCGUGGCGUGCAGAAGGGACAUGAGGAUCACCCAUGUGGAGG
[1]
  apparent Kd: 169 nM
[2]
  apparent Kd: 203 nM

## GAGCGGGAAACAUGAGGAUCACCCAUGUAGUAAAUCCUCACGUAGGAUAUGCACACGAGAAGUGUGCAGAAGGGCGACCCGGUC
[1]
  apparent Kd: 79.6 nM
[2]
  apparent Kd: 183 nM

## GAGCUUGAUGAGAAGGGUUACAUGAGGAUCACCCAUGUCGACCUUGGCGUAACAGGAUAUCAUCGGGCUCUGUGCGUUGACCCA
[1]
  apparent Kd: 23.7 nM
[2]
  apparent Kd: 120 nM

## GAGGCUGGUCAGAAGGCGCUGCAGGCUGCGUAGCGAGGAUAUGACAUGAGGAUCACCCAUGUGGUAGCUGAUCCUCGGCGUUUA
[1]
  apparent Kd: 361 nM
[2]
  apparent Kd: 33.3 nM

## GAGUACAUCGGAGGAUAUCAUGUAAAUACAUGAGGAUCACCCAUGUCGAUGGAGACAUCGGAGAUUGAGAAGGCCGAUGUACCG
[3]
  apparent Kd: 180 nM
[4]
  apparent Kd: 8.63 nM

## GAGUAGUUGAAAGGAUAUUGAUUGUUAUAGAAUCAAGAAGGUUCUAACAUGAGGAUCACCCAUGUAGGACUAUUCCUGUGUAUC
[3]
  apparent Kd: 12.3 nM
[4]
  apparent Kd: 9.66 nM

## GAGUGACAUGAGGAUCACCCAUGUGAGGAUAUCGGACGGACCAAAUUAACAAUAUUUGCGAGAAGGCACAUCGG
[1]
  apparent Kd: 88.5 nM
[2]
  apparent Kd: 130 nM

## GAUAAGGGCGAGGAUAUGCCAUUGGCUGAGGUCGUAGAAGGUGCCACAUGAGGAUCACCCAUGUAUCAAGUACG
[1]
  apparent Kd: 34.5 nM
[2]
  apparent Kd: 32.4 nM

## GAUAGGACAGAGAAGGACGUAGCUAGAGAUACUAGCAUAUGAACCUUCACAUGAGGAUCACCCAUGUAGGAUAUCUGUCCUAUC
[1]
  apparent Kd: 3.34 nM
[2]
  apparent Kd: 3.35 nM

## GAUCAACAUGAGGAUCACCCAUGUGAGGAUAUGUAUCAUAGAUCUUCGGAUCUAUGAUACAGAAGGCAUGUGAA
[1]
  apparent Kd: 76.1 nM
[2]
  apparent Kd: 101 nM

## GAUCCGUGGCUUUCGCUUUGUUCACAUGAGGAUCACCCAUGUAGAAGGUAGCGGUUGAAUUUCGCUGAGGAUAUACAUAGGUGC
[1]
  apparent Kd: 13.4 nM
[2]
  apparent Kd: 24.3 nM

## GAUCCUUCUGUUAGGAUAUGCUUUGGGCUUCCGCAGUAGAAGGAACAUGAGGAUCACCCAUGUCCGAUGCCGUC
[1]
  apparent Kd: 74.6 nM
[2]
  apparent Kd: 101 nM

## GAUCGUAUCCUAGGAUAUUCAUUAAAACAUGAGGAUCACCCAUGUAAAUUGGGAGAAGGAGGAUACGAUCAACAGCGAAAGCUG
[3]
  apparent Kd: 35.3 nM
[4]
  apparent Kd: 6.52 nM

## GAUCUACAUGAGGAUCACCCAUGUAAGGAUAUCGUCACUGGAGCUUCGGCUCCAGUGACGAGAAGGUACAAUUA
[1]
  apparent Kd: 28.8 nM
[2]
  apparent Kd: 32.1 nM

## GAUGCACAUGAGAAGGCGAUCAUGAAACAUGAUCGAGGAUAUCAUGUAAACAUGAGGAUCACCCAUGUAUGGGAAAAGUGCAUC
[3]
  apparent Kd: 119 nM
[4]
  apparent Kd: 12.1 nM

## GAUGCAUAUGAGAAGGCGAUCAUGAAACAUGAUCGAGGAUAUCAUGUAAACAUGAGGAUCACCCAUGUAUGGGAAAAGUGCAUC
[3]
  apparent Kd: 72.4 nM
[4]
  apparent Kd: 11.4 nM

## GAUGCAUAUGAGAAGGCGAUCAUGAAACAUGAUCGAGGAUAUCAUGUAAACAUGAGGAUCACCCAUGUAUGGGUAAAGUGCAUC
[3]
  apparent Kd: 392 nM
[4]
  apparent Kd: 27.7 nM

## GAUUGACAUGAGGAUCACCCAUGUGAGGAUAUCGGCUGGACCGUGUUGGCUUCCGUUUCGAGAAGGCGCAUAGG
[1]
  apparent Kd: 26.1 nM
[2]
  apparent Kd: 48.3 nM

## GAUUUAGAGCAGGAUAUCAUAGAAAUGUAUGAAUGAGAAGGGCUCACAUGAGGAUCACCCAUGUGGUCCUAGAU
[1]
  apparent Kd: 25.4 nM
[2]
  apparent Kd: 240 nM

## GCAAAAGUCCUGAGGGUAGGAGACAGAAGGGCACCGGGAUCACUCCACAUGAGGAUCACCCAUGUGCAGGAUAUGUCGGCUGAA
[1]
  apparent Kd: 22.3 nM
[2]
  apparent Kd: 327 nM

## GCACAUGAGGAUCACCCAUGUCGGGAGGAUAUCUAGGCUGGGCGAUGCUAGGGCGGCCUUUGCUUAGAGAAGGCCCAUAAAAUC
[3]
  apparent Kd: 69.1 nM
[4]
  apparent Kd: 32.4 nM

## GCACGAGACUAAGGAUAUGGAGUGUCUACAUUAAACAUGAGGAUCACCCAUGUAGGGAGUAUGAUUCAGAAGGUAGAGACGUGC
[3]
  apparent Kd: 331 nM
[4]
  apparent Kd: 48.3 nM

## GCACGGCAUGUAGGAUAUCGAGCGCCGGGCGCUCGAGAAGGACAUGAGGAUCACCCAUGUAUUCUGAGUGACAGAGUGCUGUGC
[1]
  apparent Kd: 19 nM
[2]
  apparent Kd: 46.8 nM

## GCACGGUAUGUAGGAUAUGCAUAGCAUUGCUAUGCAGAAGGACAUGAGGAUCACCCAUGUAUGUAUUCCAUACAUUUCCCGUGC
[1]
  apparent Kd: 5.73 nM
[2]
  apparent Kd: 5.74 nM

## GCACUGGAUGUAGGAUAUCAGGACGAUAAGUCCUGAGAAGGACAUGAGGAUCACCCAUGUAAUAACUCCCAGUGCUAUAAUAUA
[1]
  apparent Kd: 16.4 nM
[2]
  apparent Kd: 20.1 nM

## GCACUUCGGCAGAAGGGACUAUGGGUAUGGUAGUCAGGAUAUGCAGGGUGGGCGUUUCACAUGAGGAUCACCCAUGUAGGACCA
[3]
  apparent Kd: 15.1 nM
[4]
  apparent Kd: 8.52 nM

## GCAGCAUAUGCAGGAUAUCAGCACGUGUAGUGCUGAGAAGGGCACAUGAGGAUCACCCAUGUGAUCAAUUAAUAUUUAUGCUGC
[1]
  apparent Kd: 7.98 nM
[2]
  apparent Kd: 24.8 nM

## GCAGCGCCUGACAUGAGGAUCACCCAUGUUAGAUUGUUAAGUCAGGAUAUAGUCUAGAAACUAGACUAGAAGGGAUAUGCUGCU
[3]
  apparent Kd: 15 nM
[4]
  apparent Kd: 8.03 nM

## GCAGCUAAUGCAGGAUAUCAGCACGUGUAGUGCUGAGAAGGGCACAUGAGGAUCACCCAUGUGAUCAAUUAAUCUUAAUGCUGC
[1]
  apparent Kd: 17.3 nM
[2]
  apparent Kd: 54.5 nM

## GCAGCUAAUGCAGGAUAUCAGCACGUGUAGUGCUGAGAAGGGCACAUGAGGAUCACCCAUGUGAUCAAUUAAUGUUAAUGCUGC
[1]
  apparent Kd: 18.1 nM
[2]
  apparent Kd: 57.5 nM
